Broadly, the IC50 is the concentration that inhibits the measured activity by half.

A short description of test [1]: In vitro calcium antagonist activity was assessed against calcium induced constriction of potassium-depolarized rat aorta. It counts as functional, tissue-based. The procedure, abridged: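 Spirally cut rat aortic strips, one end fixed and the other on a force transducer, in modified Krebs-Henseleit with 45 mM K⁺ and no calcium. CaCl2 is added to a final 2 mM Ca²⁺ and the contraction tension is recorded. After draining, refilling and 45 min, the challenge is repeated with the compound in the saline. The concentration giving 50% reduction of the response is recorded.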

The species named for the next test is Cavia porcellus. Kind of test: Negative inotropy measured as the concentration required to depress contraction in the isolated Langendorff-perfused guinea pig heart by 25%. It counts as functional. The procedure, abridged:
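Hearts from male guinea pigs were Langendorff-perfused with Krebs-Henseleit solution at 37 °C. Force and rate of contraction were measured with a force transducer attached to the apex.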

Test [2] concerns Canis familiaris. Kind of test: Percent decrease in coronary vascular resistance in dogs after intravenous dosage of 150 ug/kg compound.
For test [3], the system named is Canis familiaris. Briefly: Percent decrease in coronary vascular resistance in dogs after intravenous dosage of 450 ug/kg compound. In kind it is functional, Canis lupus familiaris. The procedure, abridged:
(§1)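 Given intravenously to instrumented, anesthetized dogs. Coronary blood flow was measured by hydrogen clearance. Coronary vascular resistance was derived as arterial blood pressure divided by coronary flow.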

Test [4] relates to Canis familiaris. Kind of test: Percent decrease in coronary vascular resistance in dogs after intravenous dosage of 1500 ug/kg compound. It counts as functional, Canis lupus familiaris. The procedure, abridged:
as §1

Test [5] in a line: Compound was tested for the plasma half life in dogs. It counts as functional.
The nature of test [6]: Compound was tested for the volume of distribution in dogs. It counts as functional, organism-based.
A further test is filed under the species Rattus norvegicus. Kind of test: In vitro calcium antagonist activity was assessed against calcium induced constriction of potassium -depolarized rat aorta by 50%.

Each structure is given as a SMILES string.

On to `CCO/C(O)=C1\C(COCCN(C)C)=NC(C)=C(C(=O)OC)C1c1cccc2ccccc12` (stereo not given), for which the “-Log IC50” value in test [1] was found to be 7.1. Besides, the “-Log IC25” value in the test filed under Cavia porcellus was determined as 7.7.
On to `CCO/C(O)=C1\C(COCCN2CCN(Cc3ccc(Cl)cc3)CC2)=NC(C)=C(C(=O)OC)C1c1ccccc1Cl` (stereo not given), for which, in test [1], the “-Log IC50” value amounted to 8. Moreover, the “-Log IC25” value in the test listed under Cavia porcellus is 7.4.
`CCOC(=O)C1=C(COCCN)NC(C)=C(C(=O)OC)C1c1ccccc1Cl` (stereo in doubt; 17) [AMLODIPINE]: the values for the Decrease with Canis familiaris [2], in the test on Canis familiaris [3] and in the test with Canis familiaris [4] were 35.4%, 69.5% and 76.9%, respectively. Further, the “-Log IC50” value in test [1] turned out to be 8.1.
Regarding `CCO/C(O)=C1\C(COCCN2CCN(C(C)C)CC2)=NC(C)=C(C(=O)OC)C1c1ccccc1Cl` (stereo not given), in test [1], the “-Log IC50” value is 8.2. For the same compound, in the test listed under Cavia porcellus, the “-Log IC25” value was 8.
For the compound `CCO/C(O)=C1\C(COCCN2CCN(c3ccc(F)cc3)CC2)=NC(C)=C(C(=O)OC)C1c1ccccc1Cl` (stereo not given), in test [1], the “-Log IC50” value worked out at 7.9. Also, the “-Log IC25” value in the test filed under Cavia porcellus was 7.3.
As for `CCO/C(O)=C1\C(COCCN)=NC(C)=C(C(=O)OC)C1c1ccccc1` (stereo not given), the “-Log IC50” value in test [1] came out at 6.8. The “-Log IC25” value in the test listed under Cavia porcellus is listed as 6.2.
For `CCO/C(O)=C1\C(COCCN)=NC(C)=C(C(=O)OC)C1c1ccc(Cl)cc1` (stereo not given), in test [1], the “-Log IC50” value turned out to be 6. In the test listed under Cavia porcellus, the “-Log IC25” value turned out to be 6.
Regarding `CCO/C(O)=C1\C(COCCN2CCCC2)=NC(C)=C(C(=O)OC)C1c1ccccc1Cl` (stereo not given), the “-Log IC50” value in test [1] came to 7.9. The “-Log IC25” value in the test listed under Cavia porcellus is 7.7.
Turning to `CCOC(=O)C1=C(COCCN)NC(C)=C(C(=O)OC)C1c1ccccc1Cl` (stereo in doubt; 18) [AMLODIPINE], the “-Log IC50” value in test [1] came out at 8.7.
On to `CCO/C(O)=C1\C(COCCN2CCN(C)CC2)=NC(C)=C(C(=O)OC)C1c1ccccc1Cl` (stereo not given), for which the “-Log IC50” value in test [1] worked out at 8. The “-Log IC25” value in the test filed under Cavia porcellus turned out to be 7.9.
In turn, `COC(=O)C1=C(C)NC(C)=C(C(=O)OCCN(C)Cc2ccccc2)C1c1cccc([N+](=O)[O-])c1` (stereo not given) showed a Plasma half life in test [5] of 17 h. The Vd in test [6] turned out to be 3.5 L/kg.
For the compound `CCO/C(O)=C1\C(COCCN(C)Cc2ccccc2)=NC(C)=C(C(=O)OC)C1c1ccccc1Cl` (stereo not given), the “-Log IC50” value in test [1] is 7.4. For the same compound, the “-Log IC25” value in the test filed under Cavia porcellus amounted to 7.3.
Take `CCOC(=O)C1=C(COCCN)NC(C)=C(C(=O)OC)C1c1ccccc1Cl` (stereo in doubt; 19) [AMLODIPINE]: the “-Log IC50” value in test [1] is given as 5.8.
As for `CCO/C(O)=C1\C(COCCNC)=NC(C)=C(C(=O)OC)C1c1ccccc1Cl` (stereo not given), the Decrease in the test on Canis familiaris [2] was determined as 46.2%; in the test with Canis familiaris [3], 73.8%; in the test on Canis familiaris [4], 78.6%. For the same compound, the “-Log IC50” value in test [1] came out at 8.5. For the same compound, the “-Log IC25” value in the test filed under Cavia porcellus stood at 7.5.
For the compound `CCO/C(O)=C1\C(COCCCN(C)C)=NC(C)=C(C(=O)OC)C1c1ccccc1Cl` (stereo not given), the “-Log IC50” value in test [1] came out at 8.6. Also, the “-Log IC25” value in the test listed under Cavia porcellus worked out at 8.6.
Take `CCO/C(O)=C1\C(COCCNC)=NC(C)=C(C(=O)OC)C1c1ccccc1OC` (stereo not given): the “-Log IC50” value in test [1] came out at 7.2. Moreover, the “-Log IC25” value in the test listed under Cavia porcellus was 7.1.
For the compound `CCO/C(O)=C1\C(COCCN)=NC(C)=C(C(=O)OC)C1c1cccc(Cl)c1Cl` (stereo not given), the “-Log IC50” value in test [1] worked out at 7.9. The “-Log IC25” value in the test filed under Cavia porcellus is 6.6.
In the same order, the values of `CCO/C(O)=C1\C(COCCN(C)C)=NC(C)=C(C(=O)OC)C1c1ccncc1` (stereo not given) are 6.1 and 6.
Turning to `CCO/C(O)=C1\C(COCCN)=NC(C)=C(C(=O)OC)C1c1cccc(C(F)(F)F)c1Cl` (stereo not given), the Decrease in the test with Canis familiaris [2] came out at 52.6%; in the test with Canis familiaris [3] it was 75.7%; with Canis familiaris [4], 81.7%. The “-Log IC50” value in test [1] worked out at 8.5. In addition, in the test filed under Cavia porcellus, the “-Log IC25” value is on record as 7.3.
As to `CCO/C(O)=C1\C(COCCN(C)C)=NC(C)=C(C(=O)OC)C1c1cccs1` (stereo not given), the “-Log IC50” value in test [1] is reported as 6.9. Further, the “-Log IC25” value in the test filed under Cavia porcellus is 6.6.
As to `CCO/C(O)=C1\C(COCCN)=NC(C)=C(C(=O)OC)C1c1cccc(Cl)c1` (stereo not given), in test [1], the “-Log IC50” value was 7.9. Also, the “-Log IC25” value in the test filed under Cavia porcellus is recorded as 6.6.
Take `COC(=O)C1=C(C)NC(C)=C(C(=O)OC)C1c1ccccc1[N+](=O)[O-]` [NIFEDIPINE]: in the test listed under Rattus norvegicus, the IC50 is 3.98 nM. The “-Log IC25” value in the test filed under Cavia porcellus is 7.5.
In the case of `CCO/C(O)=C1\C(COCCN2CCOCC2)=NC(C)=C(C(=O)OC)C1c1ccccc1Cl` (stereo not given), the “-Log IC50” value in test [1] stood at 7.8. Besides, in the test filed under Cavia porcellus, the “-Log IC25” value amounted to 7.5.
In the case of `CCO/C(O)=C1\C(COCCCN2CCN(C)CC2)=NC(C)=C(C(=O)OC)C1c1ccccc1Cl` (stereo not given), the “-Log IC50” value in test [1] was 8.4. In the test filed under Cavia porcellus, the “-Log IC25” value was determined as 8.2.
As for `CCO/C(O)=C1\C(COCCNC)=NC(C)=C(C(=O)OC)C1c1ccccc1C` (stereo not given), the “-Log IC50” value in test [1] is 7.2. Also, in the test listed under Cavia porcellus, the “-Log IC25” value turned out to be 7.2.
`CCO/C(O)=C1\C(COCCN)=NC(C)=C(C(=O)OC)C1c1ccccc1F` (stereo not given): the “-Log IC50” value in test [1] stood at 7.8. Further, the “-Log IC25” value in the test filed under Cavia porcellus was 6.6.
On to `CCO/C(O)=C1\C(COCCN2CCN(CCN(CC)CC)CC2)=NC(C)=C(C(=O)OC)C1c1ccccc1Cl` (stereo not given), for which the “-Log IC50” value in test [1] was found to be 6. Further, the “-Log IC25” value in the test filed under Cavia porcellus was determined as 7.1.
For the compound `CCO/C(O)=C1\C(COCCN(C)C)=NC(C)=C(C(=O)OC)C1c1ccccc1Cl` (stereo not given), the values for the Decrease in the test on Canis familiaris [2], in the test with Canis familiaris [3] and in the test with Canis familiaris [4] were 64.8%, 68.9% and 74.7%, respectively. In test [1], the “-Log IC50” value was found to be 8.1. The “-Log IC25” value in the test filed under Cavia porcellus is 7.5.
`CCO/C(O)=C1\C(COCCNC)=NC(C)=C(C(=O)OC)C1c1c(F)cccc1Cl` (stereo not given): the “-Log IC50” value in test [1] turned out to be 7.9. The “-Log IC25” value in the test listed under Cavia porcellus was found to be 7.6.
`CCO/C(O)=C1\C(COCCN(C)C)=NC(C)=C(C(=O)OC)C1c1cccc([N+](=O)[O-])c1` (stereo not given): the “-Log IC50” value in test [1] is listed as 8. In addition, the “-Log IC25” value in the test listed under Cavia porcellus came out at 7.1.
Regarding `CCO/C(O)=C1\C(COCCN2CCNCC2)=NC(C)=C(C(=O)OC)C1c1ccccc1Cl` (stereo not given), the “-Log IC50” value in test [1] stood at 6.8. Moreover, the “-Log IC25” value in the test filed under Cavia porcellus is 7.4.
As for `CCO/C(O)=C1\C(COCCN(C)C)=NC(C)=C(C(=O)OC)C1c1ccccc1C(F)(F)F` (stereo not given), in test [1], the “-Log IC50” value came out at 7.4. In the test listed under Cavia porcellus, the “-Log IC25” value is on record as 7.6.
Turning to `CCO/C(O)=C1\C(COCCN2CCC(N(C)C)CC2)=NC(C)=C(C(=O)OC)C1c1ccccc1Cl` (stereo not given), the “-Log IC50” value in test [1] came to 6.4. The “-Log IC25” value in the test filed under Cavia porcellus was determined as 7.1.

For the origin of these results see ChEMBL document CHEMBL1123472, “Long-acting dihydropyridine calcium antagonists. 1. 2-Alkoxymethyl derivatives incorporating basic substituents” (J Med Chem, 1986).
